Source: ChEMBL document CHEMBL3271979, “Inhibition of solid tumors by nitrosoureas. 1. Lewis lung carcinoma” (1977)
Calls of active or inactive are those of the source. The rule behind the calls is not given here.

How the values were obtained:
[1] = system: Mus musculus; experiment: Antitumor activity against mouse advanced Lewis lung carcinoma allografted in ip dosed BDF1 mouse assessed as complete regression of established tumor administered as single dose on day 6 or 7 post-tumor implantation; assay type: functional, organism-based
Procedure, shortened: (§1)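 BDF1 mice (C57Blk/6 × DBA/2) implanted sc by trocar with Lewis lung tumor fragments of about 40 mg, taken only from bacteriologically sterile donor tumors. Mice bearing tumors of about 400 mg (day 6-7) were selected. Each received a single ip dose on day 7, at or below the LD10 in normal mice. Groups were of 10 mice. Tumor weight was taken from calipers as w = ab²/2, measured at least twice weekly. Matched non-tumor mice served as toxicity controls.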

[2] = Antitumor activity against mouse advanced Lewis lung carcinoma allografted in ip dosed BDF1 mouse assessed as increase in host lifespan administered as single dose on day 6 or 7 post-tumor implantation; assay type: functional
Procedure, shortened: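 Advanced Lewis lung model: about 40 mg fragments implanted sc by trocar into BDF1 mice, and mice with tumors of about 400 mg (day 6-7) selected. Tumor weight from calipers, w = ab²/2. Agent given as one ip dose in distilled water or physiological saline. Nontumor-bearing mice received matching doses as toxicity controls.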

[3] = system: Mus musculus; experiment: Antitumor activity against mouse advanced Lewis lung carcinoma allografted in BDF1 mouse assessed as disease cure at 45 mg/kg, ip administered as single dose on 7th day post-tumor implantation measured for 80 days post-drug treatment; assay type: functional, organism-based; parameters: dose 45 mg/kg; procedure, shortened: as §1
[4] = system: Mus musculus; experiment: Antitumor activity against mouse advanced Lewis lung carcinoma allografted in BDF1 mouse assessed as disease cure at 30 mg/kg, ip administered as single dose on 7th day post-tumor implantation measured for 80 days post-drug treatment; assay type: functional, organism-based; parameters: dose 30 mg/kg; procedure, shortened: as §1
[5] = Antitumor activity against mouse advanced Lewis lung carcinoma allografted in BDF1 mouse assessed as increase in host life span at 45 mg/kg, ip administered as single dose on 7th day post-tumor implantation; assay type: functional; details: route intraperitoneal
Procedure, shortened: (§2)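 BDF1 mice (C57Blk/6 × DBA/2) implanted sc by trocar with about 40 mg Lewis lung tumor fragments from bacteriologically sterile donors. Advanced-disease groups held tumors of about 400 mg by day 6-7, sized by caliper (w = ab²/2). Single ip injection on day 7, in water or saline vehicle, at or below the LD10 in normal mice. Tumors measured at least twice weekly.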

[6] = Antitumor activity against mouse advanced Lewis lung carcinoma allografted in BDF1 mouse assessed as increase in host life span at 30 mg/kg, ip administered as single dose on 7th day post-tumor implantation; assay type: functional; details: route intraperitoneal; procedure, shortened: as §2
[7] = system: Mus musculus; experiment: Antitumor activity against mouse advanced Lewis lung carcinoma allografted in BDF1 mouse assessed as complete regression of established tumor at 30 mg/kg, ip administered as single dose on 7th day post-tumor implantation; assay type: functional, organism-based; parameters: dose 30 mg/kg; procedure, shortened: as §1
[8] = system: Mus musculus; experiment: Antitumor activity against mouse advanced Lewis lung carcinoma allografted in ip dosed BDF1 mouse assessed as disease cure administered as single dose on day 6 or 7 post-tumor implantation; assay type: functional, organism-based; procedure, shortened: as §1
[9] = system: Mus musculus; experiment: Antitumor activity against mouse advanced Lewis lung carcinoma allografted in BDF1 mouse assessed as disease cure at 32 mg/kg, ip administered as single dose on 7th day post-tumor implantation measured for 80 days post-drug treatment; assay type: functional, organism-based; parameters: dose 32 mg/kg; procedure, shortened: as §1
[10] = system: Mus musculus; experiment: Antitumor activity against mouse advanced Lewis lung carcinoma allografted in BDF1 mouse assessed as complete regression of established tumor at 32 mg/kg, ip administered as single dose on 7th day post-tumor implantation; assay type: functional, organism-based; parameters: dose 32 mg/kg; procedure, shortened: as §2
[11] = Antitumor activity against mouse advanced Lewis lung carcinoma allografted in BDF1 mouse assessed as increase in host life span at 32 mg/kg, ip administered as single dose on 7th day post-tumor implantation; assay type: functional; details: route intraperitoneal; procedure, shortened: as §2
[12] = system: Mus musculus; experiment: Antitumor activity against mouse early Lewis lung carcinoma allografted in ip dosed BDF1 mouse assessed as disease cure administered as single dose on 1 or 2 days post-tumor implantation measured for 80 days post-drug treatment; assay type: functional
Procedure, shortened: (§3)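 BDF1 mice implanted sc by trocar with ~40 mg Lewis lung fragments from sterile donor tumors. A single ip dose was given on day 1 or 2 after implant, in water or saline vehicle. Cures were scored in animals observed for at least 80 days after treatment. Drug-toxicity controls were matched non-tumor-bearing mice monitored for body weight and deaths.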

[13] = system: Mus musculus; experiment: Antitumor activity against mouse early Lewis lung carcinoma allografted in ip dosed BDF1 mouse administered as single dose on 1 or 2 days post-tumor implantation measured for 80 days post-drug treatment; assay type: functional, organism-based; procedure, shortened: as §3
[14] = Ratio of ED50 for antitumor activity against mouse L1210 cells allografted in ip dosed mouse to LD10 for mouse
[15] = system: Mus musculus; experiment: Antitumor activity against mouse advanced Lewis lung carcinoma allografted in BDF1 mouse assessed as disease cure at 36 mg/kg, ip administered as single dose on 7th day post-tumor implantation measured for 80 days post-drug treatment; assay type: functional, organism-based; parameters: dose 36 mg/kg; procedure, shortened: as §1
[16] = Antitumor activity against mouse advanced Lewis lung carcinoma allografted in BDF1 mouse assessed as increase in host life span at 36 mg/kg, ip administered as single dose on 7th day post-tumor implantation; assay type: functional; details: route intraperitoneal; procedure, shortened: as §2
[17] = system: Mus musculus; experiment: Antitumor activity against mouse advanced Lewis lung carcinoma allografted in BDF1 mouse assessed as complete regression of established tumor at 36 mg/kg, ip administered as single dose on 7th day post-tumor implantation; assay type: functional, organism-based; parameters: dose 36 mg/kg; procedure, shortened: as §1

Row | Structure (SMILES) | inhibition [1] | ILS [2] | Activity [8] | also measured
1 | CC(C)[C@H]1CC[C@H](NC(=O)N(CCF)N=O)CC1 | inactive | <25% |  | 
2 | CC[C@H]1CC[C@H](NC(=O)N(CCF)N=O)CC1 | inactive | <25% |  | 
3 | CCOC(=O)[C@H]1CCC[C@@H](NC(=O)N(CCCl)N=O)C1 (relative stereo) | Active |  | inactive | Activity [3]: inactive; Activity [4]: inactive; ILS at 45 mg/kg [5]: 0%; ILS at 30 mg/kg [6]: 62%; inhibition [7]: inactive
4 | C[C@H]1S(=O)(=O)C[C@@H](NC(=O)N(CCCl)N=O)CS1(=O)=O | inactive | >25% | inactive | Activity [9]: inactive; inhibition [10]: inactive; ILS at 32 mg/kg [11]: 10%; Activity [12]: inactive; Activity [13]: inactive; Ratio [14]: 0.6
5 | C[C@H]1CCC[C@@H](NC(=O)N(CCCl)N=O)C1 (relative stereo) | inactive | <25% |  | 
6 | O=NN(CCCl)C(=O)NC1CC2CCC1C2 (configuration not stated) | inactive | >25% | inactive | 
7 | CC(=O)O[C@H]1CC[C@H](NC(=O)N(CCF)N=O)CC1 | inactive | <25% |  | 
8 | C[C@H]1S(=O)(=O)C[C@H](NC(=O)N(CCCl)N=O)CS1(=O)=O | inactive | <25% |  | Activity [12]: inactive; Activity [13]: inactive; Ratio [14]: 0.4
9 | O=NN(CCF)C(=O)N[C@H]1CC[C@@H](C(=O)O)CC1 | inactive | <25% |  | 
10 | O=NN(CCCl)C(=O)NC1C=CCCC1 (configuration not stated) | inactive | <25% |  | 
11 | O=NN(CCF)C(=O)N[C@H]1CC[C@H](C(=O)O)CC1 |  |  | Active | ILS at 45 mg/kg [5]: 60%
12 | CC(=O)O[C@H]1CC[C@H](NC(=O)N(CCCl)N=O)CC1 | inactive | >25% | inactive | Activity [15]: inactive; ILS at 36 mg/kg [16]: 34%; inhibition [17]: inactive
13 | O=NN(CCCl)C(=O)NCCF |  |  |  | Activity [9]: inactive; inhibition [10]: inactive; ILS at 32 mg/kg [11]: 44%
